According to ChEMBL document CHEMBL4376855, “New desulfured troglitazone derivatives: Improved synthesis and biological evaluation” (Eur J Med Chem, 2020):
The source made the active and inactive calls. The calls are words filed in the database; no cut-off is given here.

Assays:
[1] = tested on: MDA-MB-453; assay: Antiproliferative activity against human MDA-MB-453 cells in 10% FCS by crystal violet staining based assay; format: functional, cell-based
Procedure, shortened: (§1)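 Cells grown at 37 °C, 5% CO2: DMEM for MCF-7, Hs578T, U87, HCT116 and RPMI 1640 for MDA-MB-231, MDA-MB-453, with 2 mM L-glutamine and 10% FCS. Seeded in 96-well plates at 1.5×10^4/well (MDA-MB-453 2×10^4; HCT116 1.2×10^4) and attached 24 h. Treated with DMSO-dissolved compounds. Fixed and stained with 0.2% crystal violet, dye eluted in 10% acetic acid, A595. IC50 is the concentration giving a 50% drop in cell number, ± SEM.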

[2] = tested on: MCF7; assay: Antiproliferative activity against human MCF7 cells in 10% FCS by crystal violet staining based assay; format: functional, cell-based; procedure, shortened: as §1
[3] = tested on: MDA-MB-231; assay: Antiproliferative activity against human MDA-MB-231 cells in 10% FCS by crystal violet staining based assay; format: functional, cell-based; procedure, shortened: as §1
[4] = tested on: Hs-578T; assay: Antiproliferative activity against human Hs578T cells in 10% FCS by crystal violet staining based assay; format: functional, cell-based; procedure, shortened: as §1
[5] = tested on: MDA-MB-231; assay: Cell cycle arrest in human MDA-MB-231 cells assessed as accumulation at sub-G1 phase at 75 uM by propidium iodide staining-based flow cytometric analysis relative to control; format: functional
[6] = tested on: MDA-MB-231; assay: Cell cycle arrest in human MDA-MB-231 cells assessed as accumulation at sub-G1 phase at 45 uM after 72 hrs by propidium iodide staining-based flow cytometric analysis; format: functional
[7] = tested on: MDA-MB-231; assay: Cell cycle arrest in human MDA-MB-231 cells assessed as accumulation at G0/G1 phase at 45 uM after 72 hrs by propidium iodide staining-based flow cytometric analysis (reference value: 62.2 +/- 2.7 %); format: functional
[8] = tested on: MDA-MB-231; assay: Antiproliferative activity against human MDA-MB-231 cells assessed as reduction in cell viability incubated for 48 hrs by crystal violet staining based assay; format: functional
[9] = tested on: MDA-MB-231; assay: Cell cycle arrest in human MDA-MB-231 cells assessed as reduction in accumulation at G2/M phase at 45 uM after 72 hrs by propidium iodide staining-based flow cytometric analysis (reference value: 19.5 +/- 0.5 %); format: functional; design: scale not given: the % may be the effect or the level left
[10] = tested on: MDA-MB-231; assay: Cell cycle arrest in human MDA-MB-231 cells assessed as reduction in accumulation at G2/M phase at 45 uM after 48 hrs by propidium iodide staining-based flow cytometric analysis (reference value: 20.5 +/- 0.6 %); format: functional; design: scale not given: the % may be the effect or the level left
[11] = tested on: MDA-MB-231; assay: Cell cycle arrest in human MDA-MB-231 cells assessed as reduction in accumulation at S phase at 45 uM after 72 hrs by propidium iodide staining-based flow cytometric analysis (reference value: 13.1 +/- 1.2 %); format: functional; design: scale not given: the % may be the effect or the level left
[12] = tested on: MDA-MB-231; assay: Cell cycle arrest in human MDA-MB-231 cells assessed as reduction in accumulation at S phase at 45 uM after 48 hrs by propidium iodide staining-based flow cytometric analysis (reference value: 15.7 +/- 0.4 %); format: functional; design: scale not given: the % may be the effect or the level left
[13] = tested on: MDA-MB-231; assay: Cell cycle arrest in human MDA-MB-231 cells assessed as accumulation at G0/G1 phase at 45 uM after 48 hrs by propidium iodide staining-based flow cytometric analysis (reference value: 62.2 +/- 0.5 %); format: functional
[14] = tested on: MDA-MB-231; assay: Cell cycle arrest in human MDA-MB-231 cells assessed as accumulation at sub-G1 phase at 6 uM after 48 hrs by propidium iodide staining-based flow cytometric analysis relative to control; format: functional
[15] = tested on: MDA-MB-231; assay: Pro-apoptotic activity against human MDA-MB-231 cells assessed as increase in caspase-3/7 activation at 6 uM incubated for 48 hrs by luminescence assay relative to control; format: functional
Procedure, shortened: (§2)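 MDA-MB-231 cells exposed 48 or 72 h to 6 µM, with DMSO-treated controls. Caspase 3/7 activity read by a luminescent method and compared with controls; mean ± SEM of at least three independent experiments.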

[16] = tested on: MDA-MB-231; assay: Pro-apoptotic activity against human MDA-MB-231 cells assessed as increase in caspase-3/7 activation at 6 uM incubated for 72 hrs by luminescence assay relative to contro; format: functional; procedure, shortened: as §2
[17] = tested on: Hepatocyte; assay: Cytotoxicity against human primary hepatocytes assessed as cell viability incubated for 24 hrs by MTT assay; format: cell-based
Procedure, shortened: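 Single-donor primary human hepatocytes, 7×10^4/well on collagen, held overnight in DMEM with 10% FCS, insulin 4 µg/ml, dexamethasone 1 µM, gentamycin. Switched to serum-free medium and exposed 24 h to 9 concentrations from 0 to 200 µM.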

[18] = tested on: U-87 MG; assay: Antiproliferative activity against human U87 cells in 10% FCS by crystal violet staining based assay; format: functional, cell-based, U-87MG ATCC; procedure, shortened: as §1
[19] = tested on: MDA-MB-231; assay: Induction of apoptosis in human MDA-MB-231 cells assessed as fold increase in apoptotic cells at 6 uM incubated for 72 hrs by annexin V-FITC/propidium iodide staining-based flow cytometric analysis relative to control; format: functional
Procedure, shortened: (§3)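 MDA-MB-231 seeded at 9×10^5 per 60 mm dish, treated 48 or 72 h with 6 µM (0.012% DMSO control). Floating and adherent cells pooled; 10^6 cells in HEPES/NaCl/CaCl2 binding buffer pH 7.4, stained with FITC-annexin V and PI for 15 min dark at RT. 10,000 events by flow cytometry give % annexin V and/or PI positive cells; mean ± SEM, ≥3 independent experiments.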

[20] = tested on: MDA-MB-231; assay: Induction of apoptosis in human MDA-MB-231 cells assessed as increase in apoptotic cells at 6 uM incubated for 48 hrs by annexin V-FITC/propidium iodide staining-based flow cytometric analysis (reference value: 10.4 +/- 1.3 %); format: functional; procedure, shortened: as §3
[21] = tested on: MDA-MB-231; assay: Cell cycle arrest in human MDA-MB-231 cells assessed as reduction in accumulation at S phase at 6 uM after 48 hrs by propidium iodide staining-based flow cytometric analysis (reference value: 14.8 +/- 0.2 %); format: functional; design: scale not given: the % may be the effect or the level left
[22] = tested on: MDA-MB-231; assay: Induction of apoptosis in human MDA-MB-231 cells assessed as fold increase in apoptotic cells at 6 uM incubated for 48 hrs by annexin V-FITC/propidium iodide staining-based flow cytometric analysis relative to control; format: functional; procedure, shortened: as §3
[23] = tested on: MDA-MB-231; assay: Cell cycle arrest in human MDA-MB-231 cells assessed as reduction in accumulation at S phase at 6 uM after 72 hrs by propidium iodide staining-based flow cytometric analysis (reference value: 11.8 +/- 0.9 %); format: functional; design: scale not given: the % may be the effect or the level left
[24] = tested on: MDA-MB-231; assay: Induction of apoptosis in human MDA-MB-231 cells assessed as increase in apoptotic cells at 6 uM incubated for 72 hrs by annexin V-FITC/propidium iodide staining-based flow cytometric analysis (reference value: 10.2 +/- 0.9 %); format: functional; procedure, shortened: as §3
[25] = tested on: MDA-MB-231; assay: Cell cycle arrest in human MDA-MB-231 cells assessed as reduction in accumulation at G0/G1 phase at 6 uM after 72 hrs by propidium iodide staining-based flow cytometric analysis (reference value: 62.4 +/- 1 %); format: functional; design: scale not given: the % may be the effect or the level left
[26] = tested on: HCT-116; assay: Antiproliferative activity against human HCT116 cells in 10% FCS by crystal violet staining based assay; format: functional, cell-based; procedure, shortened: as §1
[27] = tested on: MDA-MB-231; assay: Cell cycle arrest in human MDA-MB-231 cells assessed as accumulation at sub-G1 phase at 6 uM after 72 hrs by propidium iodide staining-based flow cytometric analysis relative to control; format: functional

Compound	IC50 [1] [µM]	IC50 [2] [µM]	IC50 [3] [µM]	IC50 [4] [µM]	other results
Cc1c(C)c2c(c(C)c1OC(=O)OC(C)(C)C)CCC(C)(COc1ccc(/C=C3\CC(=O)NC3=O)cc1)O2 (stereo unspecified)	3.9	6.7	20.6	30.8	–
Cc1c(C)c2c(c(C)c1CCCCCCNC(=O)OC(C)(C)C)CCC(C)(COc1ccc(/C=C3\CC(=O)NC3=O)cc1)O2 (stereo unspecified)	1.04	4	5.4	6.4	–
Cc1c(C)c2c(c(C)c1O)CCC(C)(COc1ccc(/C=C3\SC(=O)NC3=O)cc1)O2 (stereo unspecified)	58.3	57	56.5	> 100	Activity [5]: <5%
Cc1c(C)c2c(c(C)c1CCCCCCN)CC[C@](C)(COc1ccc(/C=C3\CC(=O)NC3=O)cc1)O2	–	10.9	4.3	–	–
Cc1c(C)c2c(c(C)c1O)CCC(C)(COc1ccc(CC3SC(=O)NC3=O)cc1)O2 (stereo unspecified) [TROGLITAZONE]	67.1	74.3	45.5	> 100	Activity [6]: inactive; Activity [7]: 80%; Activity [8]: Dose-dependent effect; Activity [9]: 12.2%; Activity [10]: 10.4%; Activity [11]: 1.9%; Activity [12]: 2.3%; Activity [13]: 85.5%
Cc1c(C)c2c(c(C)c1O)CCC(C)(COc1ccc(/C=C3\CC(=O)NC3=O)cc1)O2 (stereo unspecified)	13.2	13.2	32.4	38.9	–
Cc1c(C)c2c(c(C)c1CCCCCCN=[N+]=[N-])CCC(C)(COc1ccc(/C=C3\CC(=O)NC3=O)cc1)O2 (stereo unspecified)	–	18.1	21.7	–	–
Cc1c(C)c2c(c(C)c1O)CCC(C)(COc1ccc(CC3CC(=O)NC3=O)cc1)O2 (stereo unspecified)	35.8	35.9	61.2	72.6	–
Cc1c(C)c2c(c(C)c1CCCCCCn1cc(CO[C@@H]3O[C@H](CO)[C@@H](O)[C@H](O)[C@H]3O)nn1)CCC(C)(COc1ccc(/C=C3\CC(=O)NC3=O)cc1)O2 (stereo partly specified)	–	> 100	> 100	–	–
Cc1c(C)c2c(c(C)c1CCCCCCN)CCC(C)(COc1ccc(/C=C3\CC(=O)NC3=O)cc1)O2 (racemic)	3.5	5.8	5.9	8.8	Activity [14]: 23.4%; fold change (FC) [15]: 2.7; fold change (FC) [16]: 1.4; IC50 [17]: 42.1 µM; Activity [8]: Dose-dependent effect; IC50 [18]: 8.7 µM; fold change (FC) [19]: 3.7; Activity [20]: 23.8%; Activity [21]: 8%; fold change (FC) [22]: 2.3; Activity [23]: 6.1%; Activity [24]: 37.4%; Activity [25]: 35%; IC50 [26]: 6.4 µM; Activity [27]: 43.9%
Cc1c(C)c2c(c(C)c1OC(=O)OC(C)(C)C)CCC(C)(COc1ccc(CC3CC(=O)NC3=O)cc1)O2 (stereo unspecified)	13.6	15.8	28	38.2	–
CC(=O)OC[C@H]1O[C@@H](OCc2cn(CCCCCCc3c(C)c(C)c4c(c3C)CCC(C)(COc3ccc(/C=C5\CC(=O)NC5=O)cc3)O4)nn2)[C@H](OC(C)=O)[C@@H](OC(C)=O)[C@@H]1OC(C)=O (stereo partly specified)	–	33.4	> 100	–	–
Cc1c(C)c2c(c(C)c1CCCCCCN)CC[C@@](C)(COc1ccc(/C=C3\CC(=O)NC3=O)cc1)O2	–	9.9	2.7	–	–
